Test results reported in ChEMBL document CHEMBL1255347, “Multiclonal outbreak of Klebsiella pneumoniae producing extended-spectrum beta-lactamase CTX-M-2 and novel variant CTX-M-59 in a neonatal intensive care unit in Brazil” (2008).
In brackets after ≈: the same amount, converted by molar mass.

Key:
[1] = tested on: Klebsiella pneumoniae; assay: Antimicrobial activity against CTX-M-2 producing Klebsiella pneumoniae with PFGE pulsotype A by Etest; format: functional
Outline: (§1)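 Clinical K. pneumoniae isolates from a neonatal ICU outbreak near São Paulo were typed by XbaI PFGE using Tenover criteria. Cultures were grown in LB broth at 37°C. Etest MICs followed the manufacturer's instructions, with cefotaxime and ceftazidime each tested with and without clavulanic acid.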

[2] = tested on: Klebsiella pneumoniae; assay: Antimicrobial activity against CTX-M-2 producing Klebsiella pneumoniae with PFGE pulsotype B by Etest; format: functional; outline: as §1
[3] = tested on: Klebsiella pneumoniae; assay: Antimicrobial activity against CTX-M-59 producing Klebsiella pneumoniae with PFGE pulsotype C by Etest; format: functional
[4] = tested on: Klebsiella pneumoniae; assay: Antimicrobial activity against SHV-5 producing Klebsiella pneumoniae with PFGE pulsotype D by Etest; format: functional; outline: as §1
[5] = tested on: Klebsiella pneumoniae; assay: Antimicrobial activity against CTX-M-59 producing Klebsiella pneumoniae with PFGE pulsotype E by Etest; format: functional
[6] = tested on: Klebsiella pneumoniae; assay: Antimicrobial activity against CTX-M-2 producing Klebsiella pneumoniae with PFGE pulsotype F by Etest; format: functional
[7] = tested on: Klebsiella pneumoniae; assay: Antimicrobial activity against CTX-M-59 producing Klebsiella pneumoniae with PFGE pulsotype G by Etest; format: functional; outline: as §1
[8] = tested on: Klebsiella pneumoniae; assay: Antimicrobial activity against CTX-M-2 producing Klebsiella pneumoniae with PFGE pulsotype H by Etest; format: functional; outline: as §1
[9] = tested on: Klebsiella pneumoniae; assay: Antimicrobial activity against CTX-M-2 producing Klebsiella pneumoniae with PFGE pulsotype I by Etest; format: functional
[10] = tested on: Klebsiella pneumoniae; assay: Antimicrobial activity against CTX-M-2 producing Klebsiella pneumoniae with PFGE pulsotype J by Etest; format: functional
[11] = tested on: Escherichia coli; assay: Antimicrobial activity against Escherichia coli str. K-12 substr. DH10B harboring plasmid CTX-M-2; format: functional; conditions: K-12 DH10B
Outline: (§2)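 blaCTX-M PCR products were cut with XbaI/BamHI and cloned into pBC-SK(−), then electroporated into E. coli DH10B. Transformants were selected on LB agar with ampicillin 50 μg/ml and chloramphenicol 30 μg/ml, and sequences were confirmed. These clones were used for β-lactam MICs, with and without clavulanic acid.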

[12] = tested on: Escherichia coli; assay: Antimicrobial activity against Escherichia coli str. K-12 substr. DH10B harboring plasmid CTX-M-59; format: functional; conditions: K-12 DH10B; outline: as §2
[13] = tested on: Klebsiella pneumoniae; assay: Antimicrobial activity against CTX-M-2 and TEM-1 producing Klebsiella pneumoniae transconjugants/transformants with PFGE pulsotype A by Etest; format: functional
Outline: (§3)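 The recipient was E. coli XL1-Blue Rifr NAr. Plasmids moved by broth mating, with transconjugants selected on LB agar containing ampicillin, rifampin and nalidixic acid, each at 50 μg/ml. Where mating failed, alkaline-lysis plasmid extracts were electroporated and selected on ampicillin 50 μg/ml. β-lactam MICs were read by Etest, with and without clavulanic acid.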

[14] = tested on: Klebsiella pneumoniae; assay: Antimicrobial activity against CTX-M-2 and TEM-1 producing Klebsiella pneumoniae transconjugants/transformants with PFGE pulsotype B by Etest; format: functional; outline: as §3
[15] = tested on: Klebsiella pneumoniae; assay: Antimicrobial activity against CTX-M-59 and TEM-1 producing Klebsiella pneumoniae transconjugants/transformants with PFGE pulsotype C by Etest; format: functional; outline: as §3
[16] = tested on: Klebsiella pneumoniae; assay: Antimicrobial activity against SHV-5 producing Klebsiella pneumoniae transconjugants/transformants with PFGE pulsotype D by Etest; format: functional; outline: as §3
[17] = tested on: Klebsiella pneumoniae; assay: Antimicrobial activity against CTX-M-59 and TEM-1 producing Klebsiella pneumoniae transconjugants/transformants with PFGE pulsotype E by Etest; format: functional; outline: as §3
[18] = tested on: Klebsiella pneumoniae; assay: Antimicrobial activity against CTX-M-2 and TEM-1 producing Klebsiella pneumoniae transconjugants/transformants with PFGE pulsotype F by Etest; format: functional; outline: as §3
[19] = tested on: Klebsiella pneumoniae; assay: Antimicrobial activity against CTX-M-59 and TEM-1 producing Klebsiella pneumoniae transconjugants/transformants with PFGE pulsotype G by Etest; format: functional; outline: as §3
[20] = tested on: Klebsiella pneumoniae; assay: Antimicrobial activity against CTX-M-2 and TEM-1 producing Klebsiella pneumoniae transconjugants/transformants with PFGE pulsotype H by Etest; format: functional; outline: as §3
[21] = tested on: Klebsiella pneumoniae; assay: Antimicrobial activity against CTX-M-2 and TEM-1 producing Klebsiella pneumoniae transconjugants/transformants with PFGE pulsotype I by Etest; format: functional; outline: as §3
[22] = tested on: Klebsiella pneumoniae; assay: Antimicrobial activity against CTX-M-2 and TEM-1 producing Klebsiella pneumoniae transconjugants/transformants with PFGE pulsotype J by Etest; format: functional; outline: as §3
[23] = tested on: Escherichia coli; assay: Antimicrobial activity against Escherichia coli str. K-12 substr. DH10B harboring plasmid CTX-M-2 in presence of clavulanic acid; format: functional; conditions: K-12 DH10B; outline: as §2
[24] = tested on: Escherichia coli; assay: Antimicrobial activity against Escherichia coli str. K-12 substr. DH10B harboring plasmid CTX-M-59 in presence of clavulanic acid; format: functional; conditions: K-12 DH10B; outline: as §2
[25] = tested on: Klebsiella pneumoniae; assay: Antimicrobial activity against CTX-M-2 and TEM-1 producing Klebsiella pneumoniae transconjugants/transformants with PFGE pulsotype B by Etest in presence of clavulanic acid; format: functional; outline: as §3
[26] = tested on: Klebsiella pneumoniae; assay: Antimicrobial activity against CTX-M-59 and TEM-1 producing Klebsiella pneumoniae transconjugants/transformants with PFGE pulsotype C by Etest in presence of clavulanic acid; format: functional; outline: as §3
[27] = tested on: Klebsiella pneumoniae; assay: Antimicrobial activity against SHV-5 producing Klebsiella pneumoniae transconjugants/transformants with PFGE pulsotype D by Etest in presence of clavulanic acid; format: functional; outline: as §3
[28] = tested on: Klebsiella pneumoniae; assay: Antimicrobial activity against CTX-M-59 and TEM-1 producing Klebsiella pneumoniae transconjugants/transformants with PFGE pulsotype E by Etest in presence of clavulanic acid; format: functional; outline: as §3
[29] = tested on: Klebsiella pneumoniae; assay: Antimicrobial activity against CTX-M-2 and TEM-1 producing Klebsiella pneumoniae transconjugants/transformants with PFGE pulsotype F by Etest in presence of clavulanic acid; format: functional; outline: as §3
[30] = tested on: Klebsiella pneumoniae; assay: Antimicrobial activity against CTX-M-59 and TEM-1 producing Klebsiella pneumoniae transconjugants/transformants with PFGE pulsotype G by Etest in presence of clavulanic acid; format: functional; outline: as §3
[31] = tested on: Klebsiella pneumoniae; assay: Antimicrobial activity against CTX-M-2 and TEM-1 producing Klebsiella pneumoniae transconjugants/transformants with PFGE pulsotype H by Etest in presence of clavulanic acid; format: functional
[32] = tested on: Klebsiella pneumoniae; assay: Antimicrobial activity against CTX-M-2 and TEM-1 producing Klebsiella pneumoniae transconjugants/transformants with PFGE pulsotype I by Etest in presence of clavulanic acid; format: functional; outline: as §3
[33] = tested on: Klebsiella pneumoniae; assay: Antimicrobial activity against CTX-M-2 and TEM-1 producing Klebsiella pneumoniae transconjugants/transformants with PFGE pulsotype J by Etest in presence of clavulanic acid; format: functional; outline: as §3
[34] = tested on: Klebsiella pneumoniae; assay: Antimicrobial activity against CTX-M-2 producing Klebsiella pneumoniae with PFGE pulsotype A by Etest in presence of clavulanic acid; format: functional; outline: as §1
[35] = tested on: Klebsiella pneumoniae; assay: Antimicrobial activity against CTX-M-2 producing Klebsiella pneumoniae with PFGE pulsotype B by Etest in presence of clavulanic acid; format: functional; outline: as §1
[36] = tested on: Klebsiella pneumoniae; assay: Antimicrobial activity against CTX-M-59 producing Klebsiella pneumoniae with PFGE pulsotype C by Etest in presence of clavulanic acid; format: functional; outline: as §1
[37] = tested on: Klebsiella pneumoniae; assay: Antimicrobial activity against SHV-5 producing Klebsiella pneumoniae with PFGE pulsotype D by Etest in presence of clavulanic acid; format: functional
[38] = tested on: Klebsiella pneumoniae; assay: Antimicrobial activity against CTX-M-59 producing Klebsiella pneumoniae with PFGE pulsotype E by Etest in presence of clavulanic acid; format: functional
Outline: (§4)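 MICs were determined by Etest strips following the manufacturer's instructions, using cefotaxime and ceftazidime each combined with clavulanic acid. The test strains were clinical NICU outbreak isolates confirmed as ESBL producers by disk diffusion. Pulsotypes were assigned by XbaI PFGE using Tenover relatedness criteria. Cultures were routinely grown in LB broth at 37°C.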

[39] = tested on: Klebsiella pneumoniae; assay: Antimicrobial activity against CTX-M-2 producing Klebsiella pneumoniae with PFGE pulsotype F by Etest in presence of clavulanic acid; format: functional; outline: as §1
[40] = tested on: Klebsiella pneumoniae; assay: Antimicrobial activity against CTX-M-59 producing Klebsiella pneumoniae with PFGE pulsotype G by Etest in presence of clavulanic acid; format: functional; outline: as §4
[41] = tested on: Klebsiella pneumoniae; assay: Antimicrobial activity against CTX-M-2 producing Klebsiella pneumoniae with PFGE pulsotype H by Etest in presence of clavulanic acid; format: functional
Outline: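 Etest strips used per manufacturer's instructions to read MICs of cefotaxime and ceftazidime, each with clavulanic acid, on clinical NICU K. pneumoniae outbreak isolates. Isolates were typed by XbaI PFGE using Tenover criteria and routinely grown in LB broth at 37°C.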

[42] = tested on: Klebsiella pneumoniae; assay: Antimicrobial activity against CTX-M-2 producing Klebsiella pneumoniae with PFGE pulsotype I by Etest in presence of clavulanic acid; format: functional; outline: as §1
[43] = tested on: Klebsiella pneumoniae; assay: Antimicrobial activity against CTX-M-2 producing Klebsiella pneumoniae with PFGE pulsotype J by Etest in presence of clavulanic acid; format: functional; outline: as §1
[44] = tested on: Escherichia coli; assay: Antimicrobial activity against CTX-M-2 and TEM-1 producing Escherichia coli transconjugants/transformants with PFGE pulsotype A by Etest in presence of clavulanic acid

C[C@@H](O)[C@H]1C(=O)N2C(C(=O)O)=C(S[C@@H]3CN[C@H](C(=O)Nc4cccc(C(=O)O)c4)C3)[C@H](C)[C@H]12
MIC [1]: 1.5 µg/mL (≈ 3.15 µM)
MIC [2]: 1 µg/mL (≈ 2.1 µM)
MIC [3]: 1.5 µg/mL (≈ 3.15 µM)
MIC [4]: 0.094 µg/mL (≈ 0.198 µM)
MIC [5]: 1.5 µg/mL (≈ 3.15 µM)
MIC [6]: 1.5 µg/mL (≈ 3.15 µM)
MIC [7]: 1.5 µg/mL (≈ 3.15 µM)
MIC [8]: 2 µg/mL (≈ 4.21 µM)
MIC [9]: 1 µg/mL (≈ 2.1 µM)
MIC [10]: 1.5 µg/mL (≈ 3.15 µM)
MIC [11]: 0.016 µg/mL (≈ 0.0336 µM)
MIC [12]: 0.016 µg/mL (≈ 0.0336 µM)
MIC [13]: 0.125 µg/mL (≈ 0.263 µM)
MIC [14]: 0.125 µg/mL (≈ 0.263 µM)
MIC [15]: 0.064 µg/mL (≈ 0.135 µM)
MIC [16]: 0.012 µg/mL (≈ 0.0252 µM)
MIC [17]: 0.094 µg/mL (≈ 0.198 µM)
MIC [18]: 0.125 µg/mL (≈ 0.263 µM)
MIC [19]: 0.125 µg/mL (≈ 0.263 µM)
MIC [20]: 0.094 µg/mL (≈ 0.198 µM)
MIC [21]: 0.032 µg/mL (≈ 0.0673 µM)
MIC [22]: 0.094 µg/mL (≈ 0.198 µM)

CC(C)(O/N=C(\C(=O)N[C@@H]1C(=O)N2C(C(=O)[O-])=C(C[n+]3ccccc3)CS[C@H]12)c1csc(N)n1)C(=O)O [CEFTAZIDIME]
MIC [1]: 6 µg/mL (≈ 11 µM)
MIC [2]: 24 µg/mL (≈ 43.9 µM)
MIC [3]: 4 µg/mL (≈ 7.32 µM)
MIC [4]: 256 µg/mL (≈ 468 µM)
MIC [5]: 8 µg/mL (≈ 14.6 µM)
MIC [6]: 8 µg/mL (≈ 14.6 µM)
MIC [7]: 12 µg/mL (≈ 22 µM)
MIC [8]: 256 µg/mL (≈ 468 µM)
MIC [9]: 4 µg/mL (≈ 7.32 µM)
MIC [10]: 6 µg/mL (≈ 11 µM)
MIC [11]: 8 µg/mL (≈ 14.6 µM)
MIC [23]: 0.38 µg/mL
MIC [12]: 8 µg/mL (≈ 14.6 µM)
MIC [24]: 0.38 µg/mL
MIC [13]: 8 µg/mL (≈ 14.6 µM)
MIC [14]: 12 µg/mL (≈ 22 µM)
MIC [15]: 8 µg/mL (≈ 14.6 µM)
MIC [16]: > 256 µg/mL
MIC [17]: 4 µg/mL (≈ 7.32 µM)
MIC [18]: 16 µg/mL (≈ 29.3 µM)
MIC [19]: 8 µg/mL (≈ 14.6 µM)
MIC [20]: 8 µg/mL (≈ 14.6 µM)
MIC [21]: 6 µg/mL (≈ 11 µM)
MIC [22]: 12 µg/mL (≈ 22 µM)
MIC [25]: 0.19 µg/mL
MIC [26]: 0.25 µg/mL
MIC [27]: 0.19 µg/mL
MIC [28]: 0.19 µg/mL
MIC [29]: 0.38 µg/mL
MIC [30]: 0.38 µg/mL
MIC [31]: 0.25 µg/mL
MIC [32]: 0.19 µg/mL
MIC [33]: 0.38 µg/mL
MIC [34]: 0.5 µg/mL
MIC [35]: 0.75 µg/mL
MIC [36]: 0.38 µg/mL
MIC [37]: 0.25 µg/mL
MIC [38]: 0.75 µg/mL
MIC [39]: 1.5 µg/mL
MIC [40]: 1 µg/mL
MIC [41]: > 4 µg/mL
MIC [42]: 0.5 µg/mL
MIC [43]: 0.75 µg/mL
MIC [44]: 0.19 µg/mL
